Series [1] has as its target T1, Phosphatidylinositol 4,5-bisphosphate 3-kinase catalytic subunit delta isoform (Homo sapiens, UniProt O00329).
T1 sequence (O00329 whole entry): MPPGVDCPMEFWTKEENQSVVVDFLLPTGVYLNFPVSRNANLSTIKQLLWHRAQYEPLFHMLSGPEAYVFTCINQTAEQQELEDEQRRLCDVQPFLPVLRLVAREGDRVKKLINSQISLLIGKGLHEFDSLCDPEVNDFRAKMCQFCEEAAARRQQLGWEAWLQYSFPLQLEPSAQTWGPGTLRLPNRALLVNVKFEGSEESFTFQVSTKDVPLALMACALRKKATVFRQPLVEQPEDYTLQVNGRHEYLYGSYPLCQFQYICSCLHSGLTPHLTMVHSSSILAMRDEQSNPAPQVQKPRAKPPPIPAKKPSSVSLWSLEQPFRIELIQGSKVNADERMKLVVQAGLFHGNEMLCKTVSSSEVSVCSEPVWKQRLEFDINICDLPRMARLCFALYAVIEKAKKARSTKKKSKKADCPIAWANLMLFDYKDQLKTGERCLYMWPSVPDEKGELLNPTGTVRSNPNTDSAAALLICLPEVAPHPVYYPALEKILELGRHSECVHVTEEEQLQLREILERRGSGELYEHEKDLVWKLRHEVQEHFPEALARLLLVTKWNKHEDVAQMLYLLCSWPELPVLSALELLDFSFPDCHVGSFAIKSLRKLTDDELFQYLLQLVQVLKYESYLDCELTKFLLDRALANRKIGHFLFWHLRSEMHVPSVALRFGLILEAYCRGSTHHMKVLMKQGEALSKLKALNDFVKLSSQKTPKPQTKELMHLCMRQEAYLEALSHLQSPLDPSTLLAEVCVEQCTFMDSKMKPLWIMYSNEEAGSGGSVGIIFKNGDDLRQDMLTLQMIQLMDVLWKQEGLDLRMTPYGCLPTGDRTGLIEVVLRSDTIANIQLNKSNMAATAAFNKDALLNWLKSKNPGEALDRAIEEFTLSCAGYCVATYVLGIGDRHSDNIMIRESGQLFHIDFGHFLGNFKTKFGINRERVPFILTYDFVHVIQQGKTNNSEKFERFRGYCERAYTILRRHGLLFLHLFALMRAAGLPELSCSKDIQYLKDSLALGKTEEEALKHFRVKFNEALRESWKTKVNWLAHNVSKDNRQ
Description: Inhibition of human PI3Kdelta using PIP2 as substrate after 1 hr.

A short description of series [2]: Cmax in C57BL/6J mouse at 3 mg/kg, po measured up to 30 hrs by LC-MS/MS analysis. It counts as ADME, organism-based. The arrangement: dose 3 mg/kg, route oral. Conditions: in vivo. The method, boiled down:
(§1)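 Male C57BL/6J mice (n = 6) received single doses of 3 mg/kg po or 1 mg/kg iv. Plasma concentrations were measured by LC-MS. Values are mean ± SD. Oral bioavailability (%F) was calculated from the ratio to iv AUC.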

A short description of series [3]: Half life in C57BL/6J mouse at 3 mg/kg, po measured up to 30 hrs by LC-MS/MS analysis. It counts as ADME, organism-based. The conditions noted are these: in vivo. The method, boiled down: as §1
A short description of series [4]: Oral bioavailability in C57BL/6J mouse at 3 mg/kg measured up to 30 hrs by LC-MS/MS analysis. It counts as ADME, organism-based. The conditions noted are these: in vivo. Summed up: as §1
Series [5] is described as follows: Clearance in C57BL/6J mouse at 1 mg/kg, iv measured up to 30 hrs by LC-MS/MS analysis. It counts as ADME, organism-based. The conditions noted are these: in vivo. The method, boiled down:
as §1

A short description of series [6]: AUC (0 to infinity) in C57BL/6J mouse 1 mg/kg, iv measured up to 30 hrs by LC-MS/MS analysis. The arrangement: dose 1 mg/kg, time infinity, route intravenous. It counts as ADME, organism-based. Conditions: in vivo. Summed up:
(§2)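 Single-dose PK in male C57BL/6J mice (n = 6), dosed 1 mg/kg iv or 3 mg/kg orally. Plasma drug levels were measured by LC-MS, and PK parameters (Tmax, Cmax, t1/2, Cl, AUC, %F) were derived. Values are given as mean ± SD. Oral bioavailability was calculated against the iv AUC.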

The target in series [7] is Phosphatidylinositol 4,5-bisphosphate 3-kinase catalytic subunit gamma isoform (Homo sapiens, UniProt P48736). Description: Inhibition of human PI3Kgamma using PIP2 as substrate after 1 hr.
In series [8] the target is Phosphatidylinositol 4,5-bisphosphate 3-kinase catalytic subunit beta isoform (Homo sapiens, UniProt P42338). Briefly: Inhibition of human PI3Kbeta using PIP2 as substrate after 1 hr.
A short description of series [9]: AUC (0 to infinity) in C57BL/6J mouse 3 mg/kg, po measured up to 30 hrs by LC-MS/MS analysis. It counts as ADME, organism-based. The arrangement: dose 3 mg/kg, route oral, time infinity. The conditions noted are these: in vivo. The method, boiled down: as §2
The target of series [10] is Serine/threonine-protein kinase mTOR (Homo sapiens, UniProt P42345). Description: Inhibition of mTOR (unknown origin) assessed as reduction in p70S6K phosphorylation.
In series [11] the target is Phosphatidylinositol 4,5-bisphosphate 3-kinase catalytic subunit alpha isoform (Homo sapiens, UniProt P42336). Briefly: Inhibition of human PI3Kalpha using PIP2 as substrate after 1 hr.
The nature of series [12]: Tmax in C57BL/6J mouse at 3 mg/kg, po measured up to 30 hrs by LC-MS/MS analysis. It counts as ADME, organism-based. The conditions noted are these: in vivo. The method, boiled down:
as §1

The subject of a further series is TMD8. Briefly: Antiproliferative activity against human TMD8 cells. It counts as functional, cell-based.
The nature of series [13]: Toxicity in DBA1/J mouse assessed as reduction in body weight at 60 mg/kg, po […] measured thrice per week. It counts as organism-based. Conditions: in vivo, 336 h.
A further series relates to Mus musculus. Description: Antiarthritic activity in complete Freund's adjuvant-induced DBA1/J mouse arthritis model assessed as inhibition in clinical arthritis score at 60 mg/kg, po administered for 14 days relative to control. It counts as functional, organism-based. Conditions: in the assay text read “4 weeks” for “14 days”. The method, boiled down:
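Male DBA1j mice had arthritis induced with a collagen mixture and were enrolled once clinical signs appeared. Animals were split into four groups of eight: vehicle, a positive control and two doses of test compound. Treatment ran four weeks. The read-out was percentage inhibition of clinical arthritis score versus the vehicle group.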

Calls of active or inactive are those of the source. The calls are words filed in the database; no cut-off is given here.

Sequence of Phosphatidylinositol 4,5-bisphosphate 3-kinase catalytic subunit beta isoform (P42338 whole entry, canonical isoform): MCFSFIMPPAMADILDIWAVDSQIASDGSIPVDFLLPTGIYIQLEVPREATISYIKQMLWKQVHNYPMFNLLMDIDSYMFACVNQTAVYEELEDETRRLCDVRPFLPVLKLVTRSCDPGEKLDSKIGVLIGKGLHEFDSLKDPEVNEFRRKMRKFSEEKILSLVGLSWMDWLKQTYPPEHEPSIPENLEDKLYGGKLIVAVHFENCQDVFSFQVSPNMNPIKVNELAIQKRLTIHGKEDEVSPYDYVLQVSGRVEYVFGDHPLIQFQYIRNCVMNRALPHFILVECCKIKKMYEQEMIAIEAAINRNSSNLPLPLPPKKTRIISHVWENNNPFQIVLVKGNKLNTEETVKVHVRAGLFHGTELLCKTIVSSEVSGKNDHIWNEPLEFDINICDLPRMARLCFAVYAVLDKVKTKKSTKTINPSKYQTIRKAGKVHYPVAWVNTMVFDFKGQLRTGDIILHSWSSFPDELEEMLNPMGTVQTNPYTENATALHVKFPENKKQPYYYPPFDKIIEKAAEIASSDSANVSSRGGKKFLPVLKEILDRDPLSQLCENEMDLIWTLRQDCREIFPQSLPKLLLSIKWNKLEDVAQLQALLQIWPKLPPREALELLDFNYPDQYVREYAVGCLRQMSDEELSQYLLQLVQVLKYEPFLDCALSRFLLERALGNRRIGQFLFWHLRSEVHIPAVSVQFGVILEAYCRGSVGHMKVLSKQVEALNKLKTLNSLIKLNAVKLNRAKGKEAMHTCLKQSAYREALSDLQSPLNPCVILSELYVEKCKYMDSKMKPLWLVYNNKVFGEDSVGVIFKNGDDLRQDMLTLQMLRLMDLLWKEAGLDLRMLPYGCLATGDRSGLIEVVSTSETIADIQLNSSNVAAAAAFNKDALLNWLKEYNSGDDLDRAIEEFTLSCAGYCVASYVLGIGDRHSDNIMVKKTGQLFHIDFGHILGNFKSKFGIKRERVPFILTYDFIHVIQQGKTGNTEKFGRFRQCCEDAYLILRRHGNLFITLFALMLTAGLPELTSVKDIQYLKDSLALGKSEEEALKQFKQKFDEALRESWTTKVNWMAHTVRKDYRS
Sequence of Phosphatidylinositol 4,5-bisphosphate 3-kinase catalytic subunit alpha isoform (P42336 whole entry, looked up, canonical isoform): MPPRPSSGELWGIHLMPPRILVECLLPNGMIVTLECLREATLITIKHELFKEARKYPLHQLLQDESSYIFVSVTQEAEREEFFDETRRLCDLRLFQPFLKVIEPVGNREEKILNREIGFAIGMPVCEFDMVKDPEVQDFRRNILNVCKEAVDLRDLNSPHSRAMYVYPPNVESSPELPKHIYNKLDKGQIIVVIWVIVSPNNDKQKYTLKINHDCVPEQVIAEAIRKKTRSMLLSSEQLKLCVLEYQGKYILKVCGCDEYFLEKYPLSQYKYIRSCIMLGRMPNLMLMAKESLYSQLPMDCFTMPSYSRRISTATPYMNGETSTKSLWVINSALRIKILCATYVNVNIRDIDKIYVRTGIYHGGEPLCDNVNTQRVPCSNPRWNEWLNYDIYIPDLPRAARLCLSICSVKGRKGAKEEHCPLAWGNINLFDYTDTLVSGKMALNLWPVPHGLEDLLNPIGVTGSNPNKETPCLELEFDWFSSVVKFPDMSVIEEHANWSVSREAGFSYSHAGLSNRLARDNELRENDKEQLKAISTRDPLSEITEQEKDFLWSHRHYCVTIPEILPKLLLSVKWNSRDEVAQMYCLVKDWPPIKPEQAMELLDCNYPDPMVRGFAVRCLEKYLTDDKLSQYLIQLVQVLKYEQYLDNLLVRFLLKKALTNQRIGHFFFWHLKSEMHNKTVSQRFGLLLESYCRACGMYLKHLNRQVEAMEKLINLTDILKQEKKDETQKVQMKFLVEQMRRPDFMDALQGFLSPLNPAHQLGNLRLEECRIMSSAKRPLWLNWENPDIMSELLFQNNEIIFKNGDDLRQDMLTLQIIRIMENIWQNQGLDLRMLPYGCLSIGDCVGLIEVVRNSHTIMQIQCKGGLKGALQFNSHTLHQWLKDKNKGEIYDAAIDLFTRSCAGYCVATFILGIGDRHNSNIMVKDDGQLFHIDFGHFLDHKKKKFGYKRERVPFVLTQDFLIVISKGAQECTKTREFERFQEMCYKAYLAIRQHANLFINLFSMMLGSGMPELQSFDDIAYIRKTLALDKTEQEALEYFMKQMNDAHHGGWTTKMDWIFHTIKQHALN
Sequence of Phosphatidylinositol 4,5-bisphosphate 3-kinase catalytic subunit gamma isoform (P48736 whole entry, canonical isoform): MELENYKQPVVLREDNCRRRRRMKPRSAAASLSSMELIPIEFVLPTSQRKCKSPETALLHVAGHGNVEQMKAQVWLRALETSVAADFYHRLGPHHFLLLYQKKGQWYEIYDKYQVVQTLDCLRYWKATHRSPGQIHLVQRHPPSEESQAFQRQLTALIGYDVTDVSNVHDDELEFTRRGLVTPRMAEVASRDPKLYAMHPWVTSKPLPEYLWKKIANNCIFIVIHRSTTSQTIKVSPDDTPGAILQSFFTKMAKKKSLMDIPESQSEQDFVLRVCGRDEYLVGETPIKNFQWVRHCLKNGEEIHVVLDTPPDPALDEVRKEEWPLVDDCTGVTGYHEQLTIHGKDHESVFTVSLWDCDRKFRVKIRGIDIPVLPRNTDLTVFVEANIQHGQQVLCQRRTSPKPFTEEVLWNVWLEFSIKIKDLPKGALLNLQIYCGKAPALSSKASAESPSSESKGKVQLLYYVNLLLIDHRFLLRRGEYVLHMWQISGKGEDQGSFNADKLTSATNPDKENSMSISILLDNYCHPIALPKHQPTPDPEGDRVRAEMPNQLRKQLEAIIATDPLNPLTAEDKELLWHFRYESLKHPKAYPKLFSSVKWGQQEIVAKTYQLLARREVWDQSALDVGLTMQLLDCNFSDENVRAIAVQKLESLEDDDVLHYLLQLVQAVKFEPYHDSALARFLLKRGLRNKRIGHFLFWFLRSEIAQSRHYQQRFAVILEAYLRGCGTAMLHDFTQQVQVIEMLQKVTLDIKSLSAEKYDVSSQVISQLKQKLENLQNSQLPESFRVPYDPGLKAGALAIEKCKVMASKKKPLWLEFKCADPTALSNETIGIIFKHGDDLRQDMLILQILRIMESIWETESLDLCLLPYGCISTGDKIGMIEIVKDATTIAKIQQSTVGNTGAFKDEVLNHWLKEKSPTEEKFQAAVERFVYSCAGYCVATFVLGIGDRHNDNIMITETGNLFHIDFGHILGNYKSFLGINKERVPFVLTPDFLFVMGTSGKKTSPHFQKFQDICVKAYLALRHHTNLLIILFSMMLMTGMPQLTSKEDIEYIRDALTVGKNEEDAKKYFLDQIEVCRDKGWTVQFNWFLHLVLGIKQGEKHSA

In series [1], `COc1ccc(Cn2c(=O)n(C)c3c4cc(-c5ccccc5)ccc4ncc32)cc1` yielded an IC50 of 29.4 nM.

Consider `CC(C)c1ccc(Cn2c(=O)n(C)c3c4cc(-c5cnc6ccccc6c5)ccc4ncc32)cc1`, for which the IC50 in series [1] is 28.3 nM.

`COc1ccc(Cn2c(=O)n(C)c3c4cc(-c5cnc(OC)c(NS(=O)(=O)C6CC6)c5)ccc4ncc32)cc1` gave an IC50 in series [1] of 5.9 nM.

`COc1ccc(Cn2c(=O)n(C)c3c4cc(-c5cnc6ccccc6c5)ccc4ncc32)cc1` displayed a Cmax in series [2] of 0.128 µg/mL. In series [3], this molecule gave a half-life of 139 min. The IC50 turned out to be 9.5 nM in series [1]; 38 nM in series [7]; 342 nM in series [8]; 676 nM in series [10]; 421 nM in series [11]. Further, the bioavailability in series [4] amounted to 14.8%. This molecule showed a clearance in series [5] of 22.9 mL/min/kg. The AUC in [6] came out at 743 ng·h/mL; in series [9], 329 ng·h/mL. Moreover, the Tmax in [12] amounted to 22.8 min.

In series [1], `COc1ccc(Cn2c(=O)n(C)c3c4cc(-c5ccc(OC)nc5)ccc4ncc32)cc1` registered an IC50 of 11.4 nM.

As to `COc1ccc(Cn2c(=O)n(C)c3cnc4ccc(-c5cnc(OC)c(NS(C)(=O)=O)c5)cc4c32)cc1`, the IC50 was found to be 4.1 nM in series [1]; 42 nM in [7]; 241 nM in series [8]; 580 nM in series [10]; 289 nM in series [11].

As for `COc1ccc(Cn2c(=O)n(C)c3c4cc(-c5cnc(OC)c(NS(=O)(=O)C(C)C)c5)ccc4ncc32)cc1`, the IC50 in series [1] came out at 6.2 nM.

On to `CC[C@H](Nc1ncnc2[nH]cnc12)c1nc2cccc(F)c2c(=O)n1-c1ccccc1` [IDELALISIB], for which the IC50 in [10] was over 1000 nM; in the series on TMD8, 795 nM.

In [1], `COc1ccc(Cn2c(=O)n(C)c3c4cc(-c5cnc(OC)c(C)c5)ccc4ncc32)cc1` displayed an IC50 of 11.1 nM.

In the case of `Cn1c(=O)n(-c2ccc(C(C)(C)C#N)cc2)c2c3cc(-c4cnc5ccccc5c4)ccc3ncc21` [DACTOLISIB], the Activity entry in series [13] was “Toxic”. In [2], this molecule came in with a Cmax of 0.274 µg/mL. The same molecule had a half-life in [3] of 113 min. The inhibition entry with Mus musculus was “Active”. Moreover, the bioavailability in series [4] worked out at 37.8%. This molecule came in with a clearance in [5] of 72.5 mL/min/kg. In addition, the AUC was determined as 215 ng·h/mL in series [6] and 244 ng·h/mL in [9]. In series [12], the Tmax turned out to be 12.6 min.

The molecule `Cc1ccc(Cn2c(=O)n(C)c3c4cc(-c5cnc6ccccc6c5)ccc4ncc32)cc1` gave an IC50 in [1] of 18.4 nM.

As to `COc1ccc(Cn2c(=O)n(C)c3c4cc(-c5cccnc5)ccc4ncc32)cc1`, the IC50 in series [1] came out at 20 nM.
